Experimental data from ChEMBL document CHEMBL1156267, “Studies of the synthesis of all stereoisomers of MG-132 proteasome inhibitors in the tumor targeting approach” (J Med Chem, 2010).
Active and inactive are the calls of the source. The calls are words filed in the database; no cut-off is given here. Square brackets hold non-standard residues; d marks the D form. Peptide text beside a SMILES is read from it. * marks the point of attachment. 1Nal = N[C@@H](Cc1cccc2ccccc12)C(=O)O; 2Nal = N[C@@H](Cc1ccc2ccccc2c1)C(=O)O; Cbz = O=C(OCc1ccccc1)*

How the values were obtained:
EMT6 [1] = assay: Inhibition of proteasome in mouse EMT6 cell lysate assessed as cleavage of Suc-leu-leu-val-Tyr-AMC at 1000 nM after 30 mins; set-up: scale not given: the % may be the effect or the level left
EMT6 [2] = assay: Cytotoxicity against mouse EMT6 cells after 24 hrs by crystal violet staining
[3] = Inhibition of chymotrypsin-like activity of 20S proteasome from human erythrocyte
Outline: (§1)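 Substrates were Suc-Leu-Leu-Val-Tyr-AMC (chymotrypsin-like), Ac-Arg-Leu-Arg-AMC (trypsin-like) and Z-Leu-Leu-Glu-βNA (PGPH). Hydrolysis was read by fluorescence at ex 355 / em 460 nm against DMSO solvent controls.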

[4] = Inhibition of peptidylglutamyl peptide hydrolyzing-like activity of 20S proteasome from human erythrocyte
Outline: as §1

J558L [5] = assay: Inhibition of proteasome in mouse J558L cell lysate assessed as cleavage of Suc-leu-leu-val-Tyr-AMC at 1000 nM after 15 mins; set-up: scale not given: the % may be the effect or the level left
J558L [6] = assay: Cytotoxicity against mouse J558L cells after 24 hrs by MTT assay; type: functional, cell-based
Outline: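 Murine J558L myeloma cells grown in RPMI-1640 with 10% heat-inactivated FCS, antibiotics, 2-mercaptoethanol and 2 mM L-glutamine. Cells were seeded at 3 × 10³ per well and compounds were added the next day. MTT at 1 mg/mL was present for the last 4 h. Cells were lysed in SDS/DMF buffer at pH 4.7 overnight and read at 570 nm. Viability is (A_e − A_b)×100/(A_c − A_b), relative to medium-only cultures.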

J558L [7] = assay: Inhibition of proteasome in mouse J558L cell lysate assessed as cleavage of Suc-leu-leu-val-Tyr-AMC at 1000 nM after 60 mins; set-up: scale not given: the % may be the effect or the level left
EMT6 [8] = assay: Inhibition of proteasome in mouse EMT6 cell lysate assessed as cleavage of Suc-leu-leu-val-Tyr-AMC at 1000 nM after 15 mins; set-up: scale not given: the % may be the effect or the level left
J558L [9] = assay: Inhibition of proteasome in mouse J558L cell lysate assessed as cleavage of Suc-leu-leu-val-Tyr-AMC at 100 nM after 30 mins; set-up: scale not given: the % may be the effect or the level left
J558L [10] = assay: Inhibition of proteasome in mouse J558L cell lysate assessed as cleavage of Suc-leu-leu-val-Tyr-AMC at 1000 nM after 30 mins; set-up: scale not given: the % may be the effect or the level left
EMT6 [11] = assay: Inhibition of proteasome in mouse EMT6 cell lysate assessed as cleavage of Suc-leu-leu-val-Tyr-AMC at 1000 nM after 60 mins; set-up: scale not given: the % may be the effect or the level left
[12] = Inhibition of trypsin-like activity of 20S proteasome from human erythrocyte
Outline: as §1

J558L [13] = assay: Inhibition of proteasome in mouse J558L cell lysate assessed as cleavage of Suc-leu-leu-val-Tyr-AMC at 100 nM after 15 mins; set-up: scale not given: the % may be the effect or the level left
EMT6 [14] = assay: Inhibition of proteasome in mouse EMT6 cell lysate assessed as cleavage of Suc-leu-leu-val-Tyr-AMC at 100 nM after 30 mins; set-up: scale not given: the % may be the effect or the level left
EMT6 [15] = assay: Inhibition of proteasome in mouse EMT6 cell lysate assessed as cleavage of Suc-leu-leu-val-Tyr-AMC at 100 nM after 15 mins; set-up: scale not given: the % may be the effect or the level left
J558L [16] = assay: Inhibition of proteasome in mouse J558L cell lysate assessed as cleavage of Suc-leu-leu-val-Tyr-AMC at 100 nM after 60 mins; set-up: scale not given: the % may be the effect or the level left
EMT6 [17] = assay: Inhibition of proteasome in mouse EMT6 cell lysate assessed as cleavage of Suc-leu-leu-val-Tyr-AMC at 100 nM after 60 mins; set-up: scale not given: the % may be the effect or the level left
[18] = Inhibition of 20S proteasome from human erythrocyte
Outline: as §1

Row | Activity (EMT6 [1]) [%] | IC50 [3] [µM] | IC50 [4] [µM] | Activity (J558L [5]) [%] | Activity (J558L [7]) [%] | Activity (EMT6 [8]) [%] | Activity (J558L [9]) [%] | Activity (J558L [10]) [%] | Activity (EMT6 [11]) [%] | IC50 [12] [µM] | Activity (J558L [13]) [%] | Activity (EMT6 [14]) [%] | Activity (EMT6 [15]) [%] | Activity (J558L [16]) [%] | Activity (EMT6 [17]) [%] | Ki [18] [nM] | SMILES | Activity (EMT6 [2]) | Activity (J558L [6])
1 | – | > 100 | > 100 | 102 | 99 | – | 110 | 96 | – | > 100 | 100 | – | – | 112 | – | – | CC(C)C[C@H](NC(=O)[C@@H](CC(C)C)NC(=O)OCc1ccccc1)C(=O)N[C@@H](C=O)CC(C)C | – | –
2 | – | – | – | – | – | – | – | – | – | – | – | – | – | – | – | 0.015 | CC(C)C[C@@H](C=O)NC(=O)[C@H](Cc1cccc2ccccc12)NC(=O)[C@H](Cc1ccc2ccccc2c1)NC(=O)OCc1ccccc1 (Cbz-[2Nal]-[1Nal]-Leu-aldehyde) | – | –
3 | 100 | – | – | 114 | 121 | 104 | 118 | 117 | 99 | – | 115 | 95 | 97 | 123 | 95 | – | CC(C)CC(NC(=O)[C@@H](CC(C)C)NC(=O)OCc1ccccc1)C(=O)N[C@H](C=O)CC(C)C (single isomer, unassigned; (+)) [listing 2 of 2 here] | – | –
4 | 61 | – | – | 30 | 53 | 61 | 77 | 40 | 67 | – | 71 | 85 | 87 | 82 | 84 | – | CC(C)CC(NC(=O)[C@@H](CC(C)C)NC(=O)OCc1ccccc1)C(=O)N[C@H](C=O)CC(C)C (stereo in doubt) [listing 2 of 2 here] | – | –
5 | 14 | – | – | 15 | 44 | 12 | 44 | 25 | 19 | – | 32 | 25 | 20 | 60 | 35 | – | CC(C)C[C@@H](C=O)NC(=O)[C@H](CC(C)C)NC(=O)[C@H](CC(C)C)NC(=O)OCc1ccccc1 (stereo in doubt; 2) | – | –
6 | – | > 100 | > 100 | – | – | – | – | – | – | > 100 | – | – | – | – | – | – | CC(C)CC(NC(=O)[C@H](CC(C)C)NC(=O)OCc1ccccc1)C(=O)N[C@@H](C=O)CC(C)C (stereo in doubt; (+)) [listing 1 of 2 here] | – | –
7 | 46 | – | – | 55 | 77 | 44 | 93 | 64 | 53 | – | 92 | 91 | 95 | 94 | 91 | – | CC(C)CC(NC(=O)[C@H](CC(C)C)NC(=O)OCc1ccccc1)C(=O)N[C@@H](C=O)CC(C)C (stereo in doubt; (-)) [listing 2 of 2 here] | – | –

The remaining lines, values behind:

Row | SMILES | Activity (EMT6 [1]) [%] | IC50 [3] [µM] | IC50 [4] [µM] | Activity (J558L [5]) [%] | Activity (J558L [7]) [%] | Activity (EMT6 [8]) [%] | Activity (J558L [9]) [%] | Activity (J558L [10]) [%] | Activity (EMT6 [11]) [%] | IC50 [12] [µM] | Activity (J558L [13]) [%] | Activity (EMT6 [14]) [%] | Activity (EMT6 [15]) [%] | Activity (J558L [16]) [%] | Activity (EMT6 [17]) [%] | Ki [18] [nM] | Activity (EMT6 [2]) | Activity (J558L [6])
8 | CC(C)C[C@@H](C=O)NC(=O)[C@@H](CC(C)C)NC(=O)[C@H](CC(C)C)NC(=O)OCc1ccccc1 | 7 | 0.22 | 2.95 | 11 | 38 | 5 | 36 | 21 | 13 | 34.4 | 25 | 22 | 17 | 50 | 31 | – | inactive | inactive
9 | CC(C)C[C@H](C=O)NC(=O)[C@@H](CC(C)C)NC(=O)[C@@H](CC(C)C)NC(=O)OCc1ccccc1 | 70 | 9.81 | 11.3 | 58 | 71 | 62 | 89 | 66 | 78 | > 100 | 87 | 90 | 90 | 89 | 91 | – | – | –
10 | CC(C)CC(NC(=O)[C@@H](CC(C)C)NC(=O)OCc1ccccc1)C(=O)N[C@H](C=O)CC(C)C (single isomer, unassigned; (+)) [listing 1 of 2 here] | – | > 100 | > 100 | – | – | – | – | – | – | > 100 | – | – | – | – | – | – | – | –
11 | CC(C)CC(NC(=O)[C@@H](CC(C)C)NC(=O)OCc1ccccc1)C(=O)N[C@H](C=O)CC(C)C (stereo in doubt) [listing 1 of 2 here] | – | 1.79 | 17.2 | – | – | – | – | – | – | – | – | – | – | – | – | – | – | –
12 | CC(C)C[C@@H](C=O)NC(=O)[C@H](CC(C)C)NC(=O)[C@H](CC(C)C)NC(=O)OCc1ccccc1 (stereo in doubt) | 37 | – | – | 71 | 74 | 29 | 91 | 72 | 50 | – | 84 | 77 | 71 | 95 | 86 | – | – | –
13 | CC(C)C[C@@H](C=O)NC(=O)[C@H](CC(C)C)NC(=O)[C@H](CC(C)C)NC(=O)OCc1ccccc1 (stereo in doubt) [MG-132] | – | 5.46 | > 100 | – | – | – | – | – | – | > 100 | – | – | – | – | – | – | – | –
14 | CC(C)C[C@@H](C=O)NC(=O)[C@H](CC(C)C)NC(=O)[C@H](CC(C)C)NC(=O)OCc1ccccc1 (stereo in doubt; 2) [MG-132] | – | 0.89 | 5.7 | – | – | – | – | – | – | 104 | – | – | – | – | – | 4 | – | –
15 | CC(C)CC(NC(=O)[C@H](CC(C)C)NC(=O)OCc1ccccc1)C(=O)N[C@@H](C=O)CC(C)C (stereo in doubt; (+)) [listing 2 of 2 here] | 111 | – | – | 107 | 106 | 118 | 105 | 106 | 106 | – | 104 | 103 | 110 | 107 | 99 | – | – | –
16 | CC(C)CC(NC(=O)[C@H](CC(C)C)NC(=O)OCc1ccccc1)C(=O)N[C@@H](C=O)CC(C)C (stereo in doubt; (-)) [listing 1 of 2 here] | – | 0.97 | 22.8 | – | – | – | – | – | – | 91.3 | – | – | – | – | – | – | – | –
17 | CC(C)C[C@H](NC(=O)[C@H](Cc1ccccc1)NC(=O)c1cnccn1)B(O)O [BORTEZOMIB] | – | – | – | – | – | – | – | – | – | – | – | – | – | – | – | 0.62 | – | –
